Values joined by “and” are separate entries in the source; they are usually repeats but may differ in a detail not shown here. Equal values may be shown once.
Columns and labels:
[1] = target: T1, Serotonin 3 (5-HT3) receptor (Rattus norvegicus, UniProt P35563+Q9JJ16); assay: Affinity was evaluated by inhibition of [3H]GR-65630 binding to NG108-15 cell transfected with cloned rat 5-hydroxytryptamine 3 receptor; assay type: cell-based
T1 sequence (P35563 whole entry): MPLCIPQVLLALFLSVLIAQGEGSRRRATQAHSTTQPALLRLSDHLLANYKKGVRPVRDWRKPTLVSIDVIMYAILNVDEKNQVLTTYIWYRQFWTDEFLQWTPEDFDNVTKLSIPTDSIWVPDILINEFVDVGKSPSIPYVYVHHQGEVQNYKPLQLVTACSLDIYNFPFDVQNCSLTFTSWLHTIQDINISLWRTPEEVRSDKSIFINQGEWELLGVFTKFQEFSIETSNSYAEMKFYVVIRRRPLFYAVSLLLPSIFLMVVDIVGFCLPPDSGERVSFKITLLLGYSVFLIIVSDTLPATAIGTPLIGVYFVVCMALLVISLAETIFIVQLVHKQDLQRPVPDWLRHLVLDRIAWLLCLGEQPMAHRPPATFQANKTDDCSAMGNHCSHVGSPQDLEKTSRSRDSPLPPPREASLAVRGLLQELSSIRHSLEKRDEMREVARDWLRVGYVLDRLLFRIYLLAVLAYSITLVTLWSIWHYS
T1 sequence (Q9JJ16 whole entry): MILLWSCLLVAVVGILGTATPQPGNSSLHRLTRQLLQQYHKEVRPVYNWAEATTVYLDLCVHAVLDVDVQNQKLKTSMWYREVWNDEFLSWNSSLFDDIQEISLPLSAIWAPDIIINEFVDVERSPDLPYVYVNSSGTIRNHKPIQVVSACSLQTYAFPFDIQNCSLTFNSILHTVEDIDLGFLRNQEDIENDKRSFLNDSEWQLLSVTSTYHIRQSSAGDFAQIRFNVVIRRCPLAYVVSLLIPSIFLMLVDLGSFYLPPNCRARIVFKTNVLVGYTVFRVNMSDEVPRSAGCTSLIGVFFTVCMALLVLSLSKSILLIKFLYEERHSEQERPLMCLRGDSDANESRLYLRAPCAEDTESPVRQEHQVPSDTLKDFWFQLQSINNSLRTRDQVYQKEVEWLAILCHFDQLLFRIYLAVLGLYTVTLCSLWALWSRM

[2] = Ratio between Ki values of D2 and S-3 receptors
[3] = target: T2, 5-hydroxytryptamine receptor 2A (Rattus norvegicus, UniProt P14842); assay: Affinity was evaluated by inhibition of [125I]LSD binding to NIH 3T3 cells transfected with cloned rat 5-hydroxytryptamine 2A receptor; assay type: cell-based, NIH3T3
Procedure, shortened: (§1)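 Membranes from confluent GF-6 and P0 cell monolayers, homogenized in ice-cold 0.32 M sucrose, spun at 44 000g, stored at -80°C in 50 mM Tris-HCl pH 7.6. Triplicate tubes held 5 nM [125I]LSD (stock), test compound at 10^-9 to 10^-5 M final and 1–5 μg protein. Nonspecific binding was defined with 10 μM mesulergine.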

[4] = target: T3, D(2) dopamine receptor (Homo sapiens, UniProt P14416); assay: Affinity was evaluated by inhibition of [3H]spiperone binding to COS cells transfected with human dopamine D-2(long) receptor; assay type: cell-based
Procedure, shortened: (§2)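 Membranes from COS-7 cells transfected with human D-4 or D-2(long) receptor; [3H]spiperone binding inhibited in presence of sodium chloride. Ki averaged from two experiments.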

[5] = target: T4, 5-hydroxytryptamine receptor 2C (Rattus norvegicus, UniProt P08909); assay: Affinity was evaluated by inhibition of [125I]LSD binding to NIH 3T3 cells transfected with cloned rat 5-hydroxytryptamine 2C receptor; assay type: cell-based, NIH3T3; procedure, shortened: as §1
T4 sequence (P08909 whole entry): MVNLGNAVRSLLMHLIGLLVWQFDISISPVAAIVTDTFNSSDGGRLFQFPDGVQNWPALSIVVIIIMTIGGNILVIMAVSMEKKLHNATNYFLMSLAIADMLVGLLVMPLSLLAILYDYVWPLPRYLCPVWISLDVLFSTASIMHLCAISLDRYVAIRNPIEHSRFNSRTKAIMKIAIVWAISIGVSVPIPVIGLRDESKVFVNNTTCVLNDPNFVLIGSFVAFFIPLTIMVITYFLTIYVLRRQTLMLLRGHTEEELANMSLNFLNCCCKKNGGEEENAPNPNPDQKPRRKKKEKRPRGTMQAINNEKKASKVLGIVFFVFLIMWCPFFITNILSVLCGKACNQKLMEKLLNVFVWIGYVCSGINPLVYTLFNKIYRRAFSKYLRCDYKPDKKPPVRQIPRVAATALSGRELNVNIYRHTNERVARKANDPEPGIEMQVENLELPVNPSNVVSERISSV

[6] = Ratio between Ki values of D2 and S-2A receptors
[7] = target: D(1A) dopamine receptor (Rattus norvegicus, UniProt P18901); assay: Affinity was evaluated as inhibition constant for dopamine receptor D1 using [3H]-SCH- 23390 as radioligand
[8] = target: T5, D(4) dopamine receptor (Homo sapiens, UniProt P21917); assay: Affinity was evaluated by inhibition of [3H]-spiperone binding to COS cells transfected with human dopamine D-4 receptor; assay type: cell-based; procedure, shortened: as §2
T5 sequence (P21917 whole entry): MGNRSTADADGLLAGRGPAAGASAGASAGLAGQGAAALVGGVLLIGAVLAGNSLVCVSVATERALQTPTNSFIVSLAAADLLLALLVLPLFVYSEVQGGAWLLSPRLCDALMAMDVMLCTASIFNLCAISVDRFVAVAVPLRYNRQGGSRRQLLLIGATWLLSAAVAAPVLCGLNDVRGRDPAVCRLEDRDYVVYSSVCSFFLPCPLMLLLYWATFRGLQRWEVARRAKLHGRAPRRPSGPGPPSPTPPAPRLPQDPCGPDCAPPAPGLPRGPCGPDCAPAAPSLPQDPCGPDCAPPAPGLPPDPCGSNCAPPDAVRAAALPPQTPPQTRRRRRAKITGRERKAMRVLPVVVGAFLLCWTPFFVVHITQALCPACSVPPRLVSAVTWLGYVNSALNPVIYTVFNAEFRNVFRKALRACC

[9] = target: T5, D(4) dopamine receptor; assay: Affinity was evaluated as inhibition constant for dopamine D-4 receptor
[10] = target: T1, Serotonin 3 (5-HT3) receptor; assay: Affinity was evaluated as inhibition constant for serotonin 5-hydroxytryptamine 3 receptor; assay type: protein-complex assay
[11] = target: T2, 5-hydroxytryptamine receptor 2A; assay: Affinity was evaluated as inhibition constant for serotonin 5-hydroxytryptamine 2A receptor
[12] = target: T3, D(2) dopamine receptor; assay: Affinity was evaluated as inhibition constant for dopamine D-2 receptor
[13] = target: T4, 5-hydroxytryptamine receptor 2C; assay: Affinity was evaluated as inhibition constant for serotonin 5-hydroxytryptamine 2C receptor

T3 sequence (P14416 whole entry): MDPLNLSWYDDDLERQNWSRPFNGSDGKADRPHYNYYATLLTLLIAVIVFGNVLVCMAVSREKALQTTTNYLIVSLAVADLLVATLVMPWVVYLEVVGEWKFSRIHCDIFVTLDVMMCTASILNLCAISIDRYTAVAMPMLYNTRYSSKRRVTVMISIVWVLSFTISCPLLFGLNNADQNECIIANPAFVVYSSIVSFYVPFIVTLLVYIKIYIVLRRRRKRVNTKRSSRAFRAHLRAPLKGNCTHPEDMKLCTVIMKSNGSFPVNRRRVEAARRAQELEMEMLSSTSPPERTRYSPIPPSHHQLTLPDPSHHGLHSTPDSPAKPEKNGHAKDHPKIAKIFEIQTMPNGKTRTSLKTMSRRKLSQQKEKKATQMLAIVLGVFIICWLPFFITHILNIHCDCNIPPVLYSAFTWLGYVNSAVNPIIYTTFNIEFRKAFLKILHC
T2 sequence (P14842 whole entry): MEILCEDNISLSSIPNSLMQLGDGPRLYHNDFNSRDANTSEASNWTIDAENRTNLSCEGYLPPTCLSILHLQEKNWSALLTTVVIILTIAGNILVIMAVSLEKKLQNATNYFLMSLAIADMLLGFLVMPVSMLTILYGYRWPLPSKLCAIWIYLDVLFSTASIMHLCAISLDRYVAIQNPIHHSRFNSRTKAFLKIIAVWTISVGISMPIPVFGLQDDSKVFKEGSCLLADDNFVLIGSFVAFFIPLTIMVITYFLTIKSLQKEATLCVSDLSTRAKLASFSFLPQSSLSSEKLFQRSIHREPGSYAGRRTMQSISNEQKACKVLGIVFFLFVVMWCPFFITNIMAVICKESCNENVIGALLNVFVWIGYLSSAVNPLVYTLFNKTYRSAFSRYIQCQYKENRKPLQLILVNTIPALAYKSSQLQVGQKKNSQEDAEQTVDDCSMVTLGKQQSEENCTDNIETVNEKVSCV
Chain of D(1A) dopamine receptor (P18901 whole entry): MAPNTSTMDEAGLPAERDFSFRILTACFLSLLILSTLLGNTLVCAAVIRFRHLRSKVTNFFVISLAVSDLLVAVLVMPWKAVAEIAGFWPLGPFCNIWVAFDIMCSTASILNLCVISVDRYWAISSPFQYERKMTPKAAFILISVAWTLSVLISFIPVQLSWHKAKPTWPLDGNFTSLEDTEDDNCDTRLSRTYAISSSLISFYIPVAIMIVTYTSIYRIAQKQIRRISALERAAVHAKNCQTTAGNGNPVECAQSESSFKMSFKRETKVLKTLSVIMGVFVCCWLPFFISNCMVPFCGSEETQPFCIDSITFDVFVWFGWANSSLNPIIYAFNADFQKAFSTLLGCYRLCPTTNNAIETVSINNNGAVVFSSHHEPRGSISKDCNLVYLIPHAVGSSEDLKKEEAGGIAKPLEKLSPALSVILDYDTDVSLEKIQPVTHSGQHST

Compound	Ki [1] [nM]	Ratio [2]	Ki [3] [nM]	Ki [4] [nM]	Ki [5] [nM]	Ratio [6]	Ki [7] [nM]	Ki [8] [nM]	Ki [9] [nM]	Ki [10] [nM]	Ki [11]	Ki [12]	Ki [13]
C/C=C1/c2ccccc2C=C(N2CCN(C)CC2)c2ccccc21	35	21	98	730	110	7.4	68	300	–	–	–	–	–
CN1CCN(C2=Cc3cc(Cl)ccc3Cc3ccccc32)CC1	120	–	3	–	7	–	–	2900	–	–	–	–	–
CN1CCN(C2=Nc3ccccc3Oc3ccc(Cl)cc32)CC1 [LOXAPINE]	–	–	–	–	–	–	–	4.9	–	–	–	–	–
CN1CCN(C2=Nc3cc(Cl)ccc3N(C)c3ccccc32)CC1	–	28	–	–	–	7.9	–	–	120	40	140 nM	1100 nM	74 nM
CN1CCN(C2=Nc3ccccc3Nc3ccc(Cl)cc32)CC1 [ISOCLOZAPINE]	–	–	–	–	–	–	14	–	16	22	–	–	–
CN1CCN(C2=Cc3ccccc3Oc3ccccc32)CC1	41	0.51	4	21	6	5	–	2	–	–	–	–	–
CN1CCN(C2=Nc3ccccc3Nc3ccccc32)CC1	–	–	–	–	–	–	200	–	420	–	–	2500 nM	84 nM
CC(C)=C1c2ccccc2C=C(C2=CCN(C)CC2)c2ccccc21	–	–	–	–	–	–	–	–	–	–	2200 nM and 830 nM and 1200 nM	520 nM and 790 nM and 570 nM	3300 nM and 830 nM and 1500 nM
CN1CCN(C2=Cc3cc(Cl)ccc3Oc3ccccc32)CC1	57	0.15	3	8.7	6	3	–	0.9	–	–	–	–	–
C=C1c2ccccc2C=C(C2=CCN(C)CC2)c2ccccc21	–	–	–	–	–	8.3	–	–	330	–	30 nM	250 nM	35 nM
CN1CCN(C2=Cc3ccccc3Cc3ccc(Cl)cc32)CC1	49	–	2	–	6	–	–	–	–	–	–	–	–
C[C@@H]1c2ccccc2C=C(C2=CCN(C)CC2)c2ccccc21	–	–	–	–	–	8.6	–	–	190	–	74 nM	640 nM	70 nM
C=C1c2ccccc2C=C(N2CCN(C)CC2)c2ccccc21	31	1.8	11	57	18	5.2	4.7	47	–	–	–	–	–
CC(C)=C1c2ccc(Cl)cc2C=C(N2CCN(C)CC2)c2ccccc21	100	6.9	230	690	370	3	98	930	–	–	–	–	–
CC1c2ccccc2C=C(C2=CCN(C)CC2)c2ccccc21 (racemic)	–	–	–	–	–	9.4	–	–	320	–	72 nM	680 nM	89 nM
CC(C)=C1c2ccccc2C=C(N2CCN(C)CC2)c2ccccc21	81	3.6	250	290	390	1.2	120	2700	–	–	–	–	–
CN1CCC(C2=Cc3cc(Cl)ccc3Cc3ccccc32)CC1	–	14	–	–	–	200	–	–	2700	41	3 nM	560 nM	3 nM
CN1CCN(C2=Cc3ccccc3Oc3ccc(Cl)cc32)CC1	84	0.03	3	2.5	3	0.8	–	0.54	–	–	–	–	–
CC1c2ccccc2C=C(N2CCN(C)CC2)c2ccccc21 (stereo not given)	–	–	47	–	36	–	16	12	–	–	–	–	–
C[C@H]1c2ccccc2C=C(C2=CCN(C)CC2)c2ccccc21	–	–	–	–	–	3.7	–	–	400	–	200 nM	730 nM	250 nM
CC1CCN(C2=Cc3cc(Cl)ccc3Cc3ccccc32)CC1	–	< 1	–	–	–	< 1	–	–	1000	> 1000	> 1000 nM	1400 nM	> 1000 nM
CN1CCN(C2=Nc3cc(Cl)ccc3Oc3ccccc32)CC1 [ISOLOXAPINE]	39	–	11	–	19	–	–	23	–	–	–	–	–

Reference: ChEMBL document CHEMBL1127435 (J Med Chem, 1994)
